Measured values taken from paper PMC7125971 (European Journal of Medicinal Chemistry, 2015).
Entries after “also recorded” stand apart in the source; their conditions may differ.

Legend:
[1] = test system: HeLa cells (cervical carcinoma); experiment: Antiproliferative assay; format: cell-based, human
How it was run: (§1)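 Cells grown as monolayers in DMEM with 10% FBS, 2 mM L-glutamine, 100 U/ml penicillin and 100 μg/ml streptomycin at 37 °C, 5% CO2. 5000 cells/well seeded on day 0. Compound added in five 10-fold dilutions (0.01–100 μM); final DMSO ≤0.1%. Cells incubated 72 h, then MTT; absorbance converted to percentage growth vs same-plate untreated controls. Quadruplicate points in three experiments; ANOVA with Tukey post-hoc test.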

[2] = test system: Para-influenza-3 virus; experiment: organism not typed; format: cell-based; conditions: Vero, read-out: EC50 Para-influenza-3 virus
[3] = test system: Reovirus-1; experiment: organism not typed; format: cell-based; conditions: Vero, read-out: EC50 Reovirus-1
[4] = test system: African green monkey kidney epithelial cells (Vero); conditions: alteration of normal cell morphology, listed as C00010
[5] = test system: human cytomegalovirus (HCMV); experiment: Anti-HCMV activity in HEL cells, strain not told apart in the statement; format: cell-based; conditions: compared to compound 3
[6] = test system: Punta Toro virus; experiment: microbe, parasite or virus in culture; format: cell-based; conditions: Vero, read-out: EC50 Punta Toro virus
[7] = test system: 3T3 cells (embryonal murine fibroblasts); experiment: Cytotoxic effects on embryonal murine fibroblasts 3T3; format: cell-based, mouse
How it was run: as §1

[8] = test system: all tested malignant cell lines; experiment: Cytostatic activity on the whole panel of malignant cell lines; format: cell-based
How it was run: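 Malignant lines HeLa, SW620, MiaPaCa-2, HepG2 and CFPAC-1 grown as monolayers in DMEM with 10% FBS at 37 °C, 5% CO2. Plated at 5000 cells/well and exposed 72 h to five 10-fold dilutions (0.01–100 μM), with DMSO ≤0.1%. Growth read by MTT and converted to percentage growth by NIH formulas. Quadruplicate points in three experiments; ANOVA with Tukey post-hoc test.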

[9] = test system: human embryonic lung cells (HEL); experiment: Cytostatic activity; format: cell-based
How it was run: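 HEL cells seeded at 5 × 10^3 cells/well and allowed to proliferate 24 h. Medium with varying compound concentrations then added, and cells incubated 3 days at 37 °C. Cell number counted by Coulter counter. CC50 (50% reduction in proliferation vs untreated controls) read from plots of cell number (% of control) against concentration.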

[10] = test system: Madin Darby canine kidney (MDCK) cells
[11] = test system: Crandell-Rees feline kidney cells (CRFK)

With O=C1O/C(=C\Cn2cnc3c(F)nc(F)c(Cl)c32)C(OCc2ccccc2)=C1OCc1ccccc1 [Compound 2, 3,4-di-O-benzyl-5-(9-(3-chloro-2,6-difluoro-1H-imidazo[4,5-c]pyridine-9-yl)ethylidene)furan-2(5H)-one] the “activity / cytostatic effects on HeLa cells (in words)” value (“activity / cytostatic effects” for short) [1] was “no cytostatic effects”, the EC50 [2] was greater than 20 µM and the EC50 [3] was greater than 20 µM. The MCC [4] was no less than 20 µM.
O=C1O/C(=C\Cn2cnc3c(Cl)c(F)nc(F)c32)C(O)=C1O [Compound 8, 5-(2-(7-chloro-4,6-difluoro-3H-imidazo[4,5-c]pyridine-3-yl)ethylidene)-3,4-dihydroxyfuran-2(5H)-one] was tested, and the “anti-HCMV activity (in words)” value [5] was “loss of anti-HCMV activity”.
In the case of NC(=O)c1ncn([C@@H]2O[C@H](CO)[C@@H](O)[C@H]2O)n1 [Ribavirin, reference compound], the EC50 [3] is reported as greater than 250 µM and the EC50 [6] is reported as 150 ± 141 µM.
With O=C1NC(O)(CCn2cnc3cncc(Br)c32)C(OCc2ccccc2)=C1OCc1ccccc1 (centres unmarked) [Compound 6, 3,4-di-O-benzyl-5-(9-(3-bromo-1H-imidazo[4,5-c]pyridine-9-yl)ethyl)-5-hydroxy-1H-pyrrolo-2(5H)-one] the “cytotoxic effects on 3T3 cells (in words)” value [7] was “moderate or low cytotoxic effects” and the “cytostatic activity on the malignant cell line panel (in words)” value (“cytostatic activity” below) [8] was “weak and nonselective antiproliferative activity”.
In the case of O=C1O/C(=C\Cn2cnc3cncc(Br)c32)C(OCc2ccccc2)=C1OCc1ccccc1 [Compound 1, 3,4-di-O-benzyl-5-(9-(3-bromo-1H-imidazo[4,5-c]pyridine-9-yl)ethylidene)furan-2(5H)-one], the “activity / cytostatic effects” value [1] is reported as “moderate activity”, the “cytotoxic effects on 3T3 cells (in words)” value [7] is reported as “low cytotoxic effects; also recorded: moderate or low cytotoxic effects” and the “cytostatic activity” value [8] is reported as “weak and nonselective antiproliferative activity”.
For Nc1nc(F)c(Cl)c2c1ncn2CCC1(O)NC(=O)C(OCc2ccccc2)=C1OCc1ccccc1 (centres unmarked) [Compound 7, 5-(9-(6-amino-3-chloro-2-fluoro-1H-imidazo[4,5-c]pyridine-9-yl)ethyl)-3,4-di-O-benzyl-5-hydroxy-1H-pyrrolo-2(5H)-one], the “anti-HCMV activity (in words)” value [5] was “lost anti-HCMV activity; also recorded: loss of anti-HCMV activity”.
For O=C1O/C(=C\Cn2cc(I)c3c(Cl)ncnc32)C(OCc2ccccc2)=C1OCc1ccccc1 [Compound 10, 3,4-di-O-benzyl-5-(9-(6-chloro-7-iodo-7H-pyrrolo[2,3-d]pyrimidine-9-yl)ethylidene)furan-2(5H)-one], the “cytostatic activity” value [8] was “no marked cytostatic nor antiviral activities”.
O=C1O/C(=C\Cn2cnc3cc[nH]c3c2=O)C(OCc2ccccc2)=C1OCc1ccccc1 [Compound 14, 3,4-di-O-benzyl-5-(1-(3H-pyrrolo[3,2-d]pyrimidine-4(5H)-one-1-yl)ethylidene)furan-2(5H)-one] was tested, and the “cytotoxic effects on 3T3 cells (in words)” value [7] was “without cytotoxic effects”.
With Nc1ncnc2c1ncn2C[C@H](O)CO [(S)-DHPA, (S)-9-(2,3-dihydroxypropyl)adenine, reference compound] the EC50 [2] was greater than 250 µM and the EC50 [3] was greater than 250 µM.
For O=C1NC(O)(/C=C\n2cc(I)c3c(Cl)ncnc32)C(OCc2ccccc2)=C1OCc1ccccc1 (centres unmarked) [Compound 12, 3,4-di-O-benzyl-5-(9-(6-chloro-7-iodo-7H-pyrrolo[2,3-d]pyrimidine-9-yl)-vinyl)-5-hydroxy-1H-pyrrolo-2(5H)-one], the “cytotoxic effects on 3T3 cells (in words)” value [7] was “moderate or low cytotoxic effects” and the “cytostatic activity” value [8] was “weak and nonselective antiproliferative activity; also recorded: no marked cytostatic nor antiviral activities”.
O=C1O/C(=C\Cn2cnc3c(Cl)c(F)nc(F)c32)C(OCc2ccccc2)=C1OCc1ccccc1 [Compound 3, 3,4-di-O-benzyl-5-(7-(3-chloro-2,6-difluoro-1H-imidazo[4,5-c]pyridine-7-yl)ethylidene)furan-2(5H)-one] was tested, and the “activity / cytostatic effects” value [1] was “did not show any cytostatic effects”, the “cytotoxic effects on 3T3 cells (in words)” value [7] was “did not show any cytostatic effects” and the “cytotoxic effects on HEL cells (in words)” value [9] was “without cytotoxic effects; also recorded: did not show any cytostatic effects”. The EC50 [2] was greater than 20 µM, the EC50 [3] was greater than 20 µM and the “cytostatic effects on MDCK cells (in words)” value [10] was “did not show any cytostatic effects”. The “cytostatic effects on CRFK cells (in words)” value [11] was “did not show any cytostatic effects”.
